# Results: article PMC5614685 (Biochemistry and Biophysics Reports, 2017)
# Read-outs that look alike come from different tables or passages of the source. Bridge positions count the residues as written; N and C are the ends. Ends that are not written are not given here. Peptide text beside a SMILES is read from it.
# T1: ActRIIB-Fc (Homo sapiens, UniProt Q13705)
# T1 sequence (Q13705 19-135): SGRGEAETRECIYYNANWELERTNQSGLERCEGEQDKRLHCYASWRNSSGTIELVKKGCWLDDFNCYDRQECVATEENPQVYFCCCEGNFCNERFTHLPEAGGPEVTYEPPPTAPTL
# T2: ActRIIB-Fc (extracellular domain of human ActRIIB, activin receptor type-2B, fused to human IgG-Fc) (human, UniProt Q13705 19-135)
# T2 sequence: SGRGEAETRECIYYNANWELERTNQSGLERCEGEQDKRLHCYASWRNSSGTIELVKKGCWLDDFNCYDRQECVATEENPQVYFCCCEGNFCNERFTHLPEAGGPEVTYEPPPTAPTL
# Experiments:
# ActRIIB-Fc [1] = target: T1, ActRIIB-Fc; assay: SPR binding assay, ActRIIB-Fc
# Procedure, shortened: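 ActRIIB-Fc immobilized on a CM5 chip by amine coupling to about 3000 RU in PBS/0.01% P20 at 22 °C. Peptide concentration series injected in PBS/0.01% P20/1% DMSO at 75 μL/min: 60 s contact, up to 60 s dissociation. Double-referenced data globally fitted to a 1:1 model for kon and koff, KD = koff/kon. For fast off-rates, KD from a steady-state 1:1 fit.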
# ActRIIA-Fc [2] = target: T3, ActRIIA-Fc (Homo sapiens, UniProt P27037); assay: SPR binding assay, ActRIIA-Fc
# Procedure, shortened: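 ActRIIA-Fc amine-coupled to a CM5 chip to about 9000 RU in PBS/0.01% P20 at 22 °C. Peptide concentration series run in PBS/0.01% P20/1% DMSO at 75 μL/min: 60 s association, up to 60 s dissociation. Sensorgrams double-referenced and globally fitted to a 1:1 model, KD = koff/kon. For fast off-rates, KD taken from a 1:1 steady-state fit.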
# ActRIIB-Fc [3] = target: T1, ActRIIB-Fc; assay: Plate ELISA, ligand binding of ActRIIB-Fc; details: ligand directly coated; HRP anti-human IgG Fc, chemiluminescence
# ActRIIA-Fc [4] = target: T3, ActRIIA-Fc; assay: Plate ELISA, ligand binding of ActRIIA-Fc; details: ligand directly coated; HRP anti-human IgG Fc, chemiluminescence
# Procedure, shortened: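 Wells coated directly with each ligand overnight at 4 °C, then blocked with 0.5% BSA in PBS for 2 h at room temperature. ActRIIA-Fc added, then washed three times with PBST. Bound Fc protein detected with HRP goat anti-human IgG Fc (5000-fold dilution in 0.5% BSA/PBS) and a chemiluminescence reagent.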
# Target sequence in this assay (P27037 20-134 limits assumed): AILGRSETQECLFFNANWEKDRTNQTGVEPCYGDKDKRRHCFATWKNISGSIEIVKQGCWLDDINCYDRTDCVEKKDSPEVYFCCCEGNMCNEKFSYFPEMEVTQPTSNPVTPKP
# mice = details: injection to mice; ref Suragani et al. [9]; cited from earlier work
# [5] = target: T2, ActRIIB-Fc (extracellular domain of …); assay: SPR
# ActRIIA-Fc [6] = target: ActRIIA-Fc (UniProt P27037); assay: SPR
# ActRIIB-Fc/ActRIIA-Fc = details: ref [3]; cited from earlier work
# [7] = target: T2, ActRIIB-Fc (extracellular domain of …); assay: SPR; remark: listed apart in the source
# ActRIIA-Fc (UniProt P27037), sequence (P27037 20-135): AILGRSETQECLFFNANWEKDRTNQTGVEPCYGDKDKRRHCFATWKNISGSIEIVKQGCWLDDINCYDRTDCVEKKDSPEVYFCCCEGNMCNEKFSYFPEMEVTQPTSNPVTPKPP
molecule,measurement,setting,value
CC[C@H](C)[C@@H]1NC(=O)[C@H](CCCNC(=N)N)NC(=O)[C@H](CCCNC(=N)N)NC(=O)[C@H](C(C)C)NC(=O)[C@H](CO)NC(=O)[C@H]([C@@H](C)O)NC(=O)CNC(=O)[C@H](Cc2ccccc2)NC(=O)[C@@H](NC(=O)[C@@H](N)C(C)C)CSSC[C@@H](C(=O)N[C@H](C(=O)O)C(C)C)NC1=O [AR2mini] (H-VCFGTSVRRICV-OH; disulfide 2-11),koff,ActRIIB-Fc [1],> 0.1 s⁻¹
C[C@@H]1NC(=O)[C@H](CCCNC(=N)N)NC(=O)[C@H]([C@@H](C)O)NC(=O)[C@@H](NC(=O)[C@H](CCC(N)=O)NC(=O)[C@H](Cc2ccccc2)NC(=O)[C@@H]2CCCN2)CSSC[C@@H](C(=O)N[C@H](C(=O)N[C@@H](CCCCN)C(=O)N[C@@H](CO)C(=O)O)[C@@H](C)O)NC(=O)[C@H](Cc2ccc(O)cc2)NC(=O)[C@H](Cc2ccc(O)cc2)NC(=O)[C@H](Cc2c[nH]c3ccccc23)NC(=O)CNC(=O)[C@H](CC(=O)O)NC(=O)[C@H](CCCNC(=N)N)NC1=O [AR8] (H-PFQCTRARDGWYYCTKS-OH; disulfide 4-14),koff,ActRIIB-Fc [1],> 0.1 s⁻¹
CC(C)C[C@@H]1NC(=O)[C@H]([C@@H](C)O)NC(=O)[C@H](CCCCN)NC(=O)[C@@H]2CCCN2C(=O)[C@H](Cc2c[nH]c3ccccc23)NC(=O)[C@@H](NC(=O)[C@H](CCCCN)NC(=O)[C@H](Cc2ccc(O)cc2)NC(=O)[C@@H](N)Cc2c[nH]cn2)CSSC[C@@H](C(=O)N[C@@H](Cc2c[nH]c3ccccc23)C(=O)N[C@@H](CC(N)=O)C(=O)N[C@@H](Cc2c[nH]cn2)C(=O)O)NC(=O)[C@H](CCCCN)NC(=O)[C@H](Cc2ccccc2)NC1=O [AR9] (H-HYKCWPKTLFKCWNH-OH; disulfide 4-12),koff,ActRIIB-Fc [1],0.049 s⁻¹
same,Kd,ActRIIA-Fc [2],> 100 µM
"GDF11: growth differentiation factor 11, R&D Systems (1958-GD)","binding to ActRIIB-Fc (plate ELISA), in words",ActRIIB-Fc [3],"binds to activin A, MSTN, and GDF11 in a concentration-dependent manner"
same,"binding to ActRIIA-Fc (plate ELISA), in words",ActRIIA-Fc [4],binds to activin A and GDF11
same,"anemia, in words",mice,causes anemia
"MSTN: recombinant mature human MSTN (myostatin), ActRIIB ligand","binding to ActRIIB-Fc (plate ELISA), in words",ActRIIB-Fc [3],"binds to activin A, MSTN, and GDF11 in a concentration-dependent manner"
same,"binding to ActRIIA-Fc (plate ELISA), in words",ActRIIA-Fc [4],but not MSTN
"activin A: ActRIIB ligand, purchased from R&D Systems (338-AC)","binding to ActRIIB-Fc (plate ELISA), in words",ActRIIB-Fc [3],"binds to activin A, MSTN, and GDF11 in a concentration-dependent manner"
same,"binding to ActRIIA-Fc (plate ELISA), in words",ActRIIA-Fc [4],binds to activin A and GDF11
PFQCTRARDGWYYCTKS-OH (disulfide 4-14 (inferred)) [AR8],Kd,[5],3.6 µM
same,Kd,ActRIIA-Fc [6],18 µM
"BMP9: bone morphogenetic protein 9, R&D Systems (3209-BP) (protein, UniProt Q9UK05 320-429, looked up) Growth/differentiation factor …: SAGAGSHCQKTSLRVNFEDIGWDSWIIAPKEYEAYECKGGCFFPLADDVTPTKHAIVQTLVHLKFPTKVGKACCVPTKLSPISVLYKDDMGVPTLKYHYEGMSVAECGCR","PPI with ActRIIB-Fc/ActRIIA-Fc, in words",ActRIIB-Fc/ActRIIA-Fc,have been previously reported
VCFGTSVRRICV-OH (disulfide 2-11 (inferred)) [AR2mini],Kd,[7],1.8 µM
same,Kd,ActRIIA-Fc [6],19 µM
VCDGTSVPRICV-OH (disulfide 2-11 (inferred)) [AR2mut],Kd,[7],> 100 µM
HYKCWPKTLFKCWNH-OH (disulfide 4-12 (inferred)) [AR9],Kd,[7],0.86 µM
